# Results from different studies.
# Lines come from different studies, so protocols differ.
# Target: Protein-tyrosine kinase 2-beta (PTK2B, Homo sapiens, UniProt Q14289)
SMILES,observed,method,tested at,remaining binding [%]
O=C(O)[C@H]1[C@H](Cn2nnc3ccccc3c2=O)CC[C@@H]1C(=O)c1ccc(OCCC2CCOCC2)cc1,cell-free assay,competition with immobilised ligand,1 µM,75
COc1ncc2cc3ccccc3nc2c1C#N,cell-free assay,competition with immobilised ligand,5 µM,100
CN(C)c1nccc(-c2cnc3ncccn23)n1,binding,,1 µM,92
C[C@@H](c1ccc(-n2cnc3c(N)ncnc32)cc1)N1CCc2nn(C)c(Cc3ccccc3)c2C1=O,binding,competition with immobilised ligand,0.1 µM,95
c1cnn2ncc(-c3ccnc(N4CCC45COC5)n3)c2c1,binding,,1 µM,80
CN(C)C(=O)Cn1cc(-c2nc([C@@](C)(c3ccc(-c4cnc(N)nc4)cc3)C3CC3)no2)cn1,cell-free assay,competition with immobilised ligand,1 µM,87
C[C@H]1CCN(c2nccc(-c3cnn4ncccc34)n2)C1,binding,,1 µM,100
Nc1ncc2c(n1)-c1c([nH]c3ccc(C#CC4CC4)cc13)CCCC2,binding,competition with immobilised ligand,1 µM,98
CO[C@H]1CC[C@H](CNc2ccc(S(=O)(=O)NC(=O)c3ccc(N4CCN(CC5=C(c6ccc(Cl)cc6)CC(C)(C)CC5)CC4)cc3Oc3cnc4[nH]ccc4c3)cc2[N+](=O)[O-])CC1,cell-free assay,competition with immobilised ligand,1 µM,87
O=C(NCCCN1CCOCC1)c1ccc(Nc2nccc(-c3cc4ccccc4s3)n2)cc1,binding,competition with immobilised ligand,1 µM,64
Cn1cc(Cl)c2c(Oc3c(F)cc(Nc4cc(Cl)nc(N)n4)cc3F)ccnc21,cell-free assay,competition with immobilised ligand,0.1 µM,100
CC1CCCN1c1nccc(-c2cnn3ncccc23)n1 (stereo not drawn),binding,,1 µM,100
O=C(NC[C@@H]1[C@H]2CN(C(=O)OCc3cc(C(F)(F)F)cc(C(F)(F)F)c3)C[C@@H]12)c1ccc2[nH]nnc2c1,cell-free assay,competition with immobilised ligand,1 µM,85
O=C(c1ccc(Nc2nccc(-c3cc4ccccc4s3)n2)cc1)N1CCC(N2CCCC2)CC1,binding,competition with immobilised ligand,1 µM,81
NS(=O)(=O)c1cc(NC(=O)C2(c3ccccc3Cl)CC2)ccc1Oc1cccc(Cl)c1,cell-free assay,competition with immobilised ligand,1 µM,91
N[C@@H]1CCN(c2nccc(-c3cnn4ncccc34)n2)C1,binding,,1 µM,100
O=C(NCCCN1CCOCC1)c1ccc(Nc2ncc(Cl)c(-c3ccc(Cl)s3)n2)cc1,binding,competition with immobilised ligand,1 µM,41
O=C(Nc1c[nH]nc1C(=O)NC1CCNCC1)c1cc(F)cc(F)c1,binding,competition with immobilised ligand,1 µM,91
Cc1cnn2ncc(-c3ccnc(N(C)C)n3)c2c1,binding,,1 µM,100
C=CC(=O)N1CCC(C(=O)NCC(=O)N2CCN(c3nc(-c4cnc(N)nc4C(F)F)nc(N4CCOCC4)n3)CC2)CC1,binding,competition with immobilised ligand,1 µM,100
CNC(=O)[C@@H]1CC[C@@H](n2c(-c3ccc4cnccc4c3)nc3ccc(C(=O)NCc4cccc(C(N)=O)c4)cc32)C1,binding,competition with immobilised ligand,1 µM,99
